Measured values gathered from unrelated publications.
ABCB1: ATP-dependent translocase ABCB1 (ABCB1, Homo sapiens, UniProt P08183)
CYP2A6: Cytochrome P450 2A6 (CYP2A6, Homo sapiens, UniProt P11509)

Structure (SMILES) | target | test | system | setting | endpoint | result
Cc1cc(Nc2ncnc3ccc(NC4=NC(C)(C)CO4)cc23)ccc1Oc1ccn2ncnc2c1 | ABCB1 |  | MDCK-MDR1, Caco-2 | 1 µM, 1 h, pH 7.4 | efflux ratio | 9.48
C=C[C@H]1C[N@@]2CC[C@H]1C[C@@H]2[C@@H](O)c1ccnc2ccc(OC)cc12 | ABCB1 |  | MDCK-MDR1 | 5 µM | Papp A→B | 13.1 ×10⁻⁶ cm/s
O=C(O)CSc1nnc(Br)n1-c1ccc(C2CC2)c2ccccc12 | Multidrug and toxin extrusion protein 2 (SLC47A2, Homo sapiens, UniProt Q86VL8) | transporter uptake, inhibitor | HEK293 | 100 µM, 2 min | inhibition | -9%
Cc1ccc(C(=O)N2CCOC[C@H]2Cc2cccc(-n3nccn3)c2)c(-n2nccn2)c1 | CYP2A6 | enzyme activity, inhibitor | human, liver microsomes | 100 µM | inhibition | 19%
CCc1cc(/C(C)=N/OCc2ccc(C3CCCCC3)c(C(F)(F)F)c2)ccc1CN1CC(C(=O)O)C1 | CYP2A6 | enzyme activity, inhibitor | human, liver microsomes | 200 µM, 20 min | inhibition | 30.6%
C[C@]12CCCN1CC1=NNC(=O)c3cc(F)cc4[nH]c2c1c34 | ABCB1 |  | MDCK-MDR1 | 10 µM | Papp B→A | 41.2 ×10⁻⁶ cm/s
C[C@H]1O[C@@H](O[C@H]2[C@@H](O)C[C@H](O[C@H]3[C@@H](O)C[C@H](O[C@H]4CC[C@@]5(C)[C@H](CC[C@@H]6[C@@H]5C[C@@H](O)[C@]5(C)[C@@H](C7=CC(=O)OC7)CC[C@]65O)C4)O[C@@H]3C)O[C@@H]2C)C[C@H](O)[C@@H]1O | ABCB1 |  | human, plasma | oral, 0.5 mg | half-life | 42.5 h
CC1(C)CCC2(CC1)N[C@@H](C(=O)N[C@@H]1CC[C@@H](C(N)=O)OC1)[C@H](c1ccnc(Cl)c1F)[C@]21C(=O)Nc2cc(Cl)ccc21 | ABCB1 |  | Caco-2 | 3 µM, 2 h | efflux ratio | 14.1
COCCc1ccc(OCC(O)CNC(C)C)cc1 (stereo not drawn) | ABCB1 |  | MDCK-MDR1 | 5 µM | Papp A→B | 32.1 ×10⁻⁶ cm/s
